# Laboratory results from publication PMC7993319 (Clinical and Translational Science, 2020).
# Like-named read-outs stand apart in the source and are kept apart here.
# Columns and labels:
# [1] = cited from earlier work
# ALK = conditions: lactam metabolite, two diastereoisomers; cited from earlier work
# [2] = Safety monitoring in the trial; type: in vivo, human (patient with ALK‐positive NSCLC)
# How it was run: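 Safety was monitored by physical examination and laboratory tests on days 1 and 15, with safety visits on days 8 and 29. Triplicate 12-lead recordings were taken predose on day 1 (before the oral CYP3A inhibitor, 150 mg q.d. from day 2) and on days 8 and 15 of co-treatment with the ALK inhibitor. QT was corrected by Fridericia.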
# [3] = type: in vivo, human (patients with ALK‐positive NSCLC); conditions: for Crizotinib Cmin,ss: enrolled patient; for AUC(0-t): human, oral, Crizotinib AUC0–12, enrolled patient
# How it was run: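 Patients on standard oral ALK inhibitor (250 mg b.i.d., ≥14 days) with trough <310 ng/mL got oral CYP3A inhibitor 150 mg q.d. from day 2 for 14 days. Plasma sampled predose and 0.5–12 h (11 points) on days 1 and 15, plus trough on day 8. LC-MS/MS with ether extraction, isotope-labelled internal standard, 1–5,000 ng/mL. AUC0–12 by noncompartmental analysis.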
# [4] = co‐administration of CYP3A‐inducing rifampin; cited from earlier work
# NSCLC = conditions: cited from earlier work
smiles,measurement,setting,value
CCc1cc2c(cc1N1CCC(NCCO)CC1)C(C)(C)c1[nH]c3cc(C#N)ccc3c1C2=O [M4],Activity of metabolite relative to alectinib,[1],equipotently active
C[C@@H](Oc1cc(-c2cnn(C3CCNC(=O)C3)c2)cnc1N)c1c(Cl)ccc(F)c1Cl (some centres unmarked) [PF‐06260182],ALK‐inhibiting activity,ALK,4–8%
CCc1cc2c(cc1N1CCC(N3CCOCC3)CC1)C(C)(C)c1[nH]c3cc(C#N)ccc3c1C2=O [alectinib],Increase of combined AUC of alectinib and the M4 metabolite,[1]; administration of the CYP3A inhibitor posaconazole,36%
same,CYP3A contribution to clearance,[1]; alectinib,40–50%
CC(C)c1nc(CN(C)C(=O)N[C@@H](CCN2CCOCC2)C(=O)N[C@H](CC[C@H](Cc2ccccc2)NC(=O)OCc2cncs2)Cc2ccccc2)cs1 [cobicistat],QTcF,"[2]; day 8 of cobicistat treatment, with crizotinib",410 ms
same,Heart rate,"[2]; day 15, crizotinib plus cobicistat",54 bpm
same,QTcF,"[2]; day 15 of cobicistat treatment, with crizotinib",413 ms
same,Safety signals / adverse events,"[2]; single patient, crizotinib 250 mg b.i.d. plus cobicistat 150 mg q.d. for 14 days",No safety signals occurred
same,Laboratory changes,"[2]; single patient, crizotinib plus cobicistat",no significant laboratory changes except a grade I increase in transaminases
C[C@@H](Oc1cc(-c2cnn(C3CCNCC3)c2)cnc1N)c1c(Cl)ccc(F)c1Cl [crizotinib],"Mean crizotinib Cmin,ss at screening","[3]; 7 screened patients, oral crizotinib 250 mg b.i.d., steady state, plasma",279 ± 77 ng/mL
same,AUC0–12 ratio,[3]; crizotinib with cobicistat (14 days) vs baseline,1.78
same,"Crizotinib Cmin,ss","[3]; day 1, before cobicistat, crizotinib 250 mg b.i.d.",158 ng/mL
same,"Crizotinib Cmin,ss","[3]; day 8, with oral cobicistat 150 mg q.d.",308 ng/mL
same,AUC(0-t),"[3]; plasma, after 14 days of cobicistat treatment",3920 ng·h/mL
same,AUC(0-t),"[3]; plasma, baseline (before cobicistat), steady state",2210 ng·h/mL
same,"Underexposed patients (Cmin,ss < 310 ng/mL)",[3]; unselected NSCLC population screened (5 of 7 patients),71%
same,Increase of crizotinib AUC0–12,[3]; with cobicistat for 14 days vs before cobicistat,78%
same,QTcF,"[2]; before cobicistat treatment, on crizotinib, triplicate ECG",394 ms
same,Heart rate,"[2]; day 1, before cobicistat, on crizotinib",56 bpm
same,Decrease of crizotinib AUC,[4],72%
same,Hazard ratio (progression-free survival model),"NSCLC; lowest quartile vs. the combined upper three quartiles, 90% confidence interval: 1.62–6.36",3.2
same,ORR,"NSCLC; quartile with the highest Cmin,ss",60–75%
same,ORR,"NSCLC; quartile with the lowest Cmin,ss (< 310 ng/mL)",24–47%
